Measurements from ChEMBL document CHEMBL4725350, “2-Oxaadamant-1-yl Ureas as Soluble Epoxide Hydrolase Inhibitors: In Vivo Evaluation in a Murine Model of Acute Pancreatitis” (J Med Chem, 2020).
Activity calls are given as the source filed them. The calls are words filed in the database; no cut-off is given here.

Legend:
[1] = target: T1, Bifunctional epoxide hydrolase 2 (Homo sapiens, UniProt P34913); assay: Inhibition of recombinant human soluble epoxide hydrolase using CMNPC as substrate preincubated for 5 mins followed by substrate addition and measured at 30 secs interval for 10 mins by fluorescence assay
T1 sequence (P34913 whole entry): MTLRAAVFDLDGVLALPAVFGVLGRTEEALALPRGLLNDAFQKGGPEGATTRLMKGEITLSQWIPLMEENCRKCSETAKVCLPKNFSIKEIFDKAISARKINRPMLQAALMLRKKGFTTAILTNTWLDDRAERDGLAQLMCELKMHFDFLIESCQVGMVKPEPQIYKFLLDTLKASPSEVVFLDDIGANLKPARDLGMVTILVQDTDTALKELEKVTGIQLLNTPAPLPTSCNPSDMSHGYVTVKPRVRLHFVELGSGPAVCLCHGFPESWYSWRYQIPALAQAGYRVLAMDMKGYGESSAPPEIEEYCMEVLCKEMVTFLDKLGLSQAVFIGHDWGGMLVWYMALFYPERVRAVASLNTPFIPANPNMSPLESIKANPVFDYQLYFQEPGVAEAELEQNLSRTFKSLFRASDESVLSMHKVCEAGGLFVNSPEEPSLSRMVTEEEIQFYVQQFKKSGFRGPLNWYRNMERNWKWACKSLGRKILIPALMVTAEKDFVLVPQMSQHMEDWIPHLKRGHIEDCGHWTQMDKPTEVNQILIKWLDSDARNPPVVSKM

Homo sapiens [2] = organism: Homo sapiens; assay: Selectivity ratio of inhibition of recombinant human CYP2C9 to IC50 for inhibition of recombinant human soluble epoxide hydrolase
[3] = Selectivity ratio of inhibition of recombinant human CYP2C9 to IC50 for inhibition of recombinant mouse soluble epoxide hydrolase
[4] = Selectivity ratio of inhibition of recombinant human CYP1A2 to IC50 for inhibition of recombinant mouse soluble epoxide hydrolase
[5] = Selectivity ratio of inhibition of recombinant human CYP2D6 to IC50 for inhibition of recombinant mouse soluble epoxide hydrolase
[6] = Selectivity ratio of inhibition of recombinant human CYP3A4 to IC50 for inhibition of recombinant mouse soluble epoxide hydrolase using 7-BFC as substrate
[7] = Efflux ratio of apparent permeability across basolateral to apical side over apical to basolateral side in human Caco-2 cells at 10 uM measured after 2 hrs by LC-MS/MS analysis
Homo sapiens [8] = organism: Homo sapiens; assay: Selectivity ratio of inhibition of recombinant human CYP3A4 to IC50 for inhibition of recombinant human soluble epoxide hydrolase using DBF as substrate
Homo sapiens [9] = organism: Homo sapiens; assay: Selectivity ratio of inhibition of recombinant human CYP2D6 to IC50 for inhibition of recombinant human soluble epoxide hydrolase
[10] = Apparent permeability across basolateral to apical side in human Caco-2 cells at 10 uM measured after 2 hrs by LC-MS/MS analysis; settings: caco-2, 2 h
Homo sapiens [11] = organism: Homo sapiens; assay: Selectivity ratio of inhibition of recombinant human CYP1A2 to IC50 for inhibition of recombinant human soluble epoxide hydrolase
Mus musculus [12] = assay: Protection against cerulein-induced acute pancreatitis in C57BL/6J mouse assessed as reduction in edema at 30 mg/kg administered twice per day for 5 days followed by cerulein addition and measured 24 hrs post-last dose by H and E staining based histological analysis; assay type: functional, organism-based; settings: time 6.0 day
Summary of the method: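 H&E-stained pancreas sections are scored for edema and inflammation. Groups are control, cerulein and cerulein plus inhibitor, in both the pre-induction and post-induction cerulein acute pancreatitis models in mice.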

[13] = Tmax in CD-1 mouse at 1 mg/kg, iv measured up to 24 hrs by LC-MS analysis; assay type: ADME, organism-based; settings: in vivo
Summary of the method: (§1)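 Single dose, 1 mg/kg, given to mice intravenously or intraperitoneally. Parameters are taken from the plasma concentration–time profile: T1/2, Tmax, Cmax, C0 (iv only), AUClast, AUCINF_obs, Vz and Cl. Bioavailability is derived from ip versus iv exposure.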

Mus musculus [14] = assay: Protection against cerulein-induced acute pancreatitis in C57BL/6J mouse assessed as reduction in TNF-alpha mRNA level at 30 mg/kg administered 24 hrs post-cerulein addition and measured after 24 hrs by Trisure-reagent based RT-PCR analysis; assay type: functional, organism-based
Summary of the method: (§2)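 Post-induction (treatment) protocol in C57BL/6J mice. Acute pancreatitis is induced by several cerulein administrations, followed by ip sEH inhibitor at 3 or 30 mg/kg. Pancreatic mRNA of TNF-α, IL-1β, MCP-1 and ATF3 is quantified against control and cerulein-only groups. Mean ± SEM, n = 5 per group.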

Mus musculus [15] = assay: Protection against cerulein-induced acute pancreatitis in C57BL/6J mouse assessed as reduction in MCP1 mRNA level at 30 mg/kg administered twice per day for 5 days followed by cerulein addition and measured 24 hrs post-last dose by Trisure-reagent based RT-PCR analysis; assay type: functional, organism-based; settings: time 6.0 day
Summary of the method: (§3)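 Pre-induction (prevention) protocol in C57BL/6J mice. Inhibitor is given ip at 30 mg/kg before cerulein induction of acute pancreatitis. Pancreatic mRNA of TNF-α, IL-1β, MCP-1 and ATF3 is compared with control and cerulein-only mice. Mean ± SEM, n = 5 per group.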

Mus musculus [16] = assay: Protection against cerulein-induced acute pancreatitis in C57BL/6J mouse assessed as reduction in TNF-alpha mRNA level at 3 mg/kg administered 24 hrs post-cerulein addition and measured after 24 hrs by Trisure-reagent based RT-PCR analysis; assay type: functional, organism-based; summary of the method: as §2
[17] = AUC (infinity) in CD-1 mouse at 1 mg/kg, ip measured up to 24 hrs by LC-MS analysis; assay type: ADME, organism-based; parameters: route intraperitoneal, dose 1 mg/kg, time <=24; settings: in vivo; summary of the method: as §1
[18] = Half life in CD-1 mouse at 1 mg/kg, iv measured up to 24 hrs by LC-MS analysis; assay type: ADME, organism-based; settings: in vivo; summary of the method: as §1
Mus musculus [19] = assay: Protection against cerulein-induced acute pancreatitis in C57BL/6J mouse assessed as reduction in ATF3 mRNA level at 30 mg/kg administered 24 hrs post-cerulein addition and measured after 24 hrs by Trisure-reagent based RT-PCR analysis; assay type: functional, organism-based; summary of the method: as §2
[20] = Half life in CD-1 mouse at 1 mg/kg, ip measured up to 24 hrs by LC-MS analysis; assay type: ADME, organism-based; settings: in vivo; summary of the method: as §1
Mus musculus [21] = assay: Protection against cerulein-induced acute pancreatitis in C57BL/6J mouse assessed as reduction in TNF-alpha mRNA level at 30 mg/kg administered twice per day for 5 days followed by cerulein addition and measured 24 hrs post-last dose by Trisure-reagent based RT-PCR analysis; assay type: functional, organism-based; settings: time 6.0 day; summary of the method: as §3
Mus musculus [22] = assay: Protection against cerulein-induced acute pancreatitis in C57BL/6J mouse assessed as reduction in MCP1 mRNA level at 3 mg/kg administered 24 hrs post-cerulein addition and measured after 24 hrs by Trisure-reagent based RT-PCR analysis; assay type: functional, organism-based; summary of the method: as §2
Mus musculus [23] = assay: Protection against cerulein-induced acute pancreatitis in C57BL/6J mouse assessed as reduction in IL-1beta mRNA level at 30 mg/kg administered twice per day for 5 days followed by cerulein addition and measured 24 hrs post-last dose by Trisure-reagent based RT-PCR analysis; assay type: functional, organism-based; settings: time 6.0 day; summary of the method: as §3
[24] = Acute toxicity in CD-1 mouse assessed as effect on behavior at 5 to 80 mg/kg, ip administered daily for 5 days; assay type: organism-based; settings: in vivo, 120 h, dose 5-80 mg/kg, time 5 day
Summary of the method: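 Mice received the compound intraperitoneally once a day for five consecutive days at 5, 10, 20 and 80 mg/kg. Acute toxicity was judged from body weight during treatment, apparent behaviour problems and the presence of petechiae.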

CC(=O)N1CCC(NC(=O)NC23CC4CC(CC(C4)O2)C3)CC1
IC50 [1]: 29.9 nM
Selectivity ratio (Homo sapiens [2]): > 100
Selectivity ratio [3]: > 100
Selectivity ratio [4]: > 100
Selectivity ratio [5]: > 100
Selectivity ratio [6]: > 100
efflux ratio at 2 h, 10 µM [7]: 4.3
Selectivity ratio (Homo sapiens [8]): > 100
Selectivity ratio (Homo sapiens [9]): > 100
Papp [10]: 9.45 ×10⁻⁶ cm/s
Selectivity ratio (Homo sapiens [11]): > 100

CC(C)S(=O)(=O)N1CCC(NC(=O)NC23CC4CC(CC(C4)O2)C3)CC1
Activity (Mus musculus [12]): Active
Tmax [13]: 9.6 min
Activity (Mus musculus [14]): Active
Activity (Mus musculus [15]): Active
Activity (Mus musculus [16]): inactive
AUC [17]: 35.2 ng·h/mL
t1/2 [18]: 2.8 h
Activity (Mus musculus [19]): Active
t1/2 [20]: 3.02 h
Activity (Mus musculus [21]): Active
Activity (Mus musculus [22]): inactive
Activity (Mus musculus [23]): Active
Activity [24]: Non-Toxic
